The source made the active and inactive calls. The calls are words filed in the database; no cut-off is given here.
Legend:
SW480 = assay: Effect on E-cadherin-bound beta-catenin levels in human SW480 cells at 2 to 8 uM incubated for 24 hrs by Western blot analysis; assay type: functional, cell-based; conditions: dose 2-8 µM
Procedure, shortened: (§1)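 SW480 cells at 1 × 10^6 cells/mL were treated with a range of inhibitor concentrations for 24 h. Cells were lysed in Tris/NaCl/NP-40/deoxycholate/SDS buffer with protease inhibitors. Lysates were run on 8% SDS-PAGE and blotted to nitrocellulose. Blots were probed overnight at 4 °C for total β-catenin (mostly the E-cadherin-bound pool), active β-catenin (dephosphorylated S37/T41), cyclin D1, c-myc and β-tubulin. Detection used infrared secondary antibodies. Duplicate.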

[1] = target: T1, beta-catenin-B-cell lymphoma 9 protein complex (Homo sapiens) (UniProt P35222+O00512); assay: Inhibition of protein interaction between beta-catenin /BCL9 in human SW480 cells assessed as reduction in Wnt target genes by measuring c-Myc protein expression at 25 to 100 uM incubated for 24 hrs by Western blot analysis; assay type: cell-based; conditions: dose 25-100 µM; procedure, shortened: as §1
[2] = target: T1, beta-catenin-B-cell lymphoma 9 protein complex (Homo sapiens); assay: Inhibition of protein interaction between full-length beta-catenin (unknown origin) / full-length BCL9 (unknown origin) in human HCT-116 cell lysates incubated for 4 hrs by co-immunoprecipitation assay; assay type: subcellular
Procedure, shortened: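 HCT116 cells were lysed in 50 mM Tris pH 7.4, 150 mM NaCl, 1% NP-40, 2 mM EDTA and protease inhibitors. Lysates were incubated with a range of inhibitor concentrations for 4 h at 4 °C and precleared on protein A/G agarose. β-Catenin was immunoprecipitated overnight at 4 °C and captured on A/G beads for 3 h. Beads were washed five times and run on 8% SDS-PAGE. Blots were probed for BCL9 and E-cadherin.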

[3] = Effect on HPRT mRNA expression in human SW480 cells at 25 uM incubated for 24 hrs by qPCR analysis relative to control; assay type: ADME, cell-based; conditions: read-out: FC
Procedure, shortened: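 SW480 cells at 1 × 10^6/mL were treated with inhibitor for 24 h. Total RNA was extracted with TRIzol and cDNA made by first-strand synthesis. SYBR green qPCR used human HPRT primers, with CT values normalised to GAPDH as internal reference. Performed in triplicate.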

[4] = Drug level in human HCT-116 cells assessed as cell membrane bound compound level at 50 uM incubated for 6 hrs at 4 degC in presence of DMEM media with 10% FBS; assay type: ADME, cell membranes; conditions: hct-116, 6 h
Procedure, shortened: (§2)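 Cells were incubated with 50 μM compound for 6 h in 5 mL DMEM with 10% FBS, at 37 °C or at 4 °C. Cell-bound compound was quantified by a previously described method and expressed as nmol per million cells. The 4 °C incubation was used to estimate binding to the cell membrane through nonspecific association.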

[5] = Drug level in human HCT-116 cells assessed as per million cells at 50 uM incubated for 6 hrs at 4 degC in presence of DMEM media with 10% FBS; assay type: ADME, cell-based; conditions: hct-116, 6 h; procedure, shortened: as §2

Row | Compound | Activity (SW480) | inhibition [1] | inhibition [2] | fold induction at 25 µM [3] | Drug uptake [4] | Drug uptake [5]
1 | Cl.Cl.O=C(Nc1ccc(O[C@H]2CCNC2)c(-c2ccc(F)cc2)c1)c1ccc(O[C@H]2CCNC2)c(-c2ccc3ccsc3c2)c1 | inactive |  |  |  |  | 
2 | Cl.Cl.O=C(Nc1ccc(O[C@@H]2CCNC2)c(-c2cccc(-c3nn[nH]n3)c2)c1)c1ccc(O[C@H]2CCNC2)c(-c2ccc(F)c(F)c2)c1 |  | Active | Dose-dependent effect | 0.99 | 77% | 5.1 nmol

Source: ChEMBL document CHEMBL4680104, “Structure-Based Optimization of Small-Molecule Inhibitors for the β-Catenin/B-Cell Lymphoma 9 Protein-Protein Interaction” (J Med Chem, 2018)
